Assay results taken from article PMC6130786 (ACS Omega, 2018).

Columns and labels:
[1] = target: Aβ fibrils (Homo sapiens, UniProt P05067); experiment: Thioflavin-T competition binding assay, Aβ fibrils
How it was run: (§1)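 Fibrils were prepared per earlier work and held fixed at 1 μM. Thioflavin-T was 50 nM with Aβ fibrils and 4 μM with tau fibrils. Test compound at varying concentrations was diluted in 30 mM Tris-HCl pH 7.4 with 0.1% BSA. Incubation was 1.5 h at room temperature, and fluorescence was read at ex 440/30, em 485/20. EC50 came from a one-site competitive fit, Ki = EC50/(1+[ligand]/Kd), as mean ± SD of two assays.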

[2] = target: tau fibrils (Homo sapiens, UniProt P10636); experiment: Thioflavin-T competition binding assay, tau fibrils
How it was run: as §1

tau fibrils, sequence (P10636 560-692 limits assumed): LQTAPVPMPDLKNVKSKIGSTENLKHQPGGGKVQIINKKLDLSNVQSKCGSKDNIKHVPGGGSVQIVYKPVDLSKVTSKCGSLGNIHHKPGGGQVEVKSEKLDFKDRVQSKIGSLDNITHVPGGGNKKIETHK
Aβ fibrils, sequence (P05067 672-713): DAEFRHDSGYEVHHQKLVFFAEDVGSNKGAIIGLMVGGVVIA

Structure (SMILES) | Ki [1] [nM] | Ki [2] [nM]
O=C(/C=C/c1ccc([N+](=O)[O-])cc1)c1nc2ccccc2s1 [Compound 6, (E)-1-(Benzo[d]thiazol-2-yl)-3-(4-nitrophenyl)prop-2-en-1-one] | 89 ± 26.9 | 
COc1ccc(-c2cc(-c3nccs3)on2)cc1 [Compound 10, 3-(4-Methoxyphenyl)-5-(thiazol-2-yl)isoxazole] | > 1000 | > 1000
O=C(/C=C/c1ccc([N+](=O)[O-])cc1)c1nccs1 [Compound 9, (E)-3-(4-Nitrophenyl)-1-(thiazol-2-yl)prop-2-en-1-one] | 404 ± 80.6 | 
CN(C)c1ccc(/C=C/C(=O)c2nccs2)cc1 [Compound 8, (E)-3-(4-(Dimethylamino)phenyl)-1-(thiazol-2-yl)prop-2-en-1-one] | 505 ± 49.5 | 401 ± 118
COc1ccc(/C=C/c2cc(-c3nccs3)[nH]n2)cc1 [Compound 13, (E)-2-(3-(4-Methoxystyryl)-1H-pyrazol-5-yl)thiazole] | 327 ± 76.4 | > 1000
COc1ccc(/C=C/C(=O)c2nc3ccccc3s2)cc1 [Compound 4, (E)-1-(Benzo[d]thiazol-2-yl)-3-(4-methoxyphenyl)prop-2-en-1-one] | 353 ± 29.7 | 716 ± 58.7
COc1ccc(-c2cc(-c3nccs3)n[nH]2)cc1 [Compound 12, 2-(5-(4-Methoxyphenyl)-1H-pyrazol-3-yl)thiazole] | > 1000 | > 1000
COc1ccc(/C=C/C(=O)c2nccs2)cc1 [Compound 7, (E)-3-(4-Methoxyphenyl)-1-(thiazol-2-yl)prop-2-en-1-one] | > 500 | > 1000
CN(C)c1ccc(/C=C/C(=O)c2nc3ccccc3s2)cc1 [Compound 5, (E)-1-(Benzo[d]thiazol-2-yl)-3-(4-(dimethylamino)phenyl)prop-2-en-1-one] | 91 ± 12.7 | 
